Measured values as given in ChEMBL document CHEMBL1177882, “Novel bisstyryl derivatives of bakuchiol: targeting oral cavity pathogens” (2010).
Values after ≈ are worked out from the molar mass of the structure shown.

Legend:
[1] = test system: Prevotella intermedia; assay: Antibacterial activity against Prevotella intermedia ATCC 25611 after 48 hrs by broth microdilution method; format: functional; conditions: ATCC 25611, 48 h
In short: (§1)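 Broth microdilution MIC for obligate anaerobes, run in their growth media (Wilkins–Chalgren for F. nucleatum and P. intermedia; supplemented Todd Hewitt broth for P. gingivalis). Inoculum suspended in Brucella broth, final 5 × 10^6 cfu/ml. Twofold dilutions, final 0.12–128 µg/ml. Incubated anaerobically (90% N2/5% H2/5% CO2) at 37 °C for 48 h; MIC is the lowest concentration without turbidity.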

[2] = test system: Streptococcus mutans; assay: Ratio of compound MBIC50 to bakuchiol MBIC50 for Streptococcus mutans ATCC 25175; format: functional
In short: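 MBIC50 from crystal-violet S. mutans biofilm assay (BHI + 2% sucrose, 18 h, 37 °C, 5% CO2, A595 read) for each compound, divided by the bakuchiol MBIC50 from the same assay.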

[3] = test system: Fusobacterium nucleatum; assay: Antibacterial activity against Fusobacterium nucleatum ATCC 10953 after 48 hrs by broth microdilution method; format: functional; conditions: ATCC 10953, 48 h; in short: as §1
[4] = test system: Streptococcus mutans; assay: Antibacterial activity against Streptococcus mutans ATCC 25175 after 24 hrs by broth microdilution method; conditions: ATCC 25175, 24 h
[5] = test system: Streptococcus sanguinis; assay: Antibacterial activity against Streptococcus sanguinis ATCC 10556 after 24 hrs by broth microdilution method; conditions: ATCC 10556, 24 h
[6] = test system: Streptococcus mutans; assay: Antibacterial activity against Streptococcus mutans ATCC 25175 after 48 hrs by broth microdilution method; format: functional; conditions: ATCC 25175, 48 h
[7] = test system: Streptococcus sanguinis; assay: Antibacterial activity against Streptococcus sanguinis ATCC 10556 after 48 hrs by broth microdilution method; format: functional; conditions: ATCC 10556, 48 h
[8] = test system: Streptococcus mutans; assay: Antibacterial activity against Streptococcus mutans ATCC 25175 assessed as inhibition of biofilm formation after 18 hrs; format: functional
In short: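 Single-species S. mutans biofilm grown in flat-bottom polystyrene wells, BHI with 2% sucrose, 6 × 10^7 cfu/ml final, compound twofold 0.12–128 µg/ml, 18 h at 37 °C in 5% CO2. Wells rinsed with PBS pH 7.2, methanol-fixed, stained with 0.1% crystal violet, eluted in 95% ethanol, A595 read. % inhibition relative to untreated control; MBIC50 is the lowest concentration giving ≥50% inhibition.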

[9] = test system: Actinomyces viscosus; assay: Antibacterial activity against Actinomyces viscosus ATCC 15987 after 48 hrs by broth microdilution method; format: functional; conditions: ATCC 15987, 48 h
[10] = test system: Actinomyces viscosus; assay: Antibacterial activity against Actinomyces viscosus ATCC 15987 after 24 hrs by broth microdilution method; conditions: ATCC 15987, 24 h
[11] = test system: Porphyromonas gingivalis; assay: Antibacterial activity against Porphyromonas gingivalis ATCC 33277 after 48 hrs by broth microdilution method; format: functional; conditions: ATCC 33277, 48 h; in short: as §1

## CC(C)=CCC[C@](C)(/C=C/c1ccc(O)cc1)/C=C/c1ccc(F)cc1
[1]
  MBC: 4 µg/mL (≈ 11.4 µM)
  MIC: 2 µg/mL (≈ 5.71 µM)
[2]
  Ratio: 2
[3]
  MBC: > 128 µg/mL
  MIC: > 128 µg/mL
[4]
  MIC: 4 µg/mL (≈ 11.4 µM)
[5]
  MIC: 4 µg/mL (≈ 11.4 µM)
[6]
  MBC: 4 µg/mL (≈ 11.4 µM)
[7]
  MBC: 8 µg/mL (≈ 22.8 µM)
[8]
  MBIC50: 8 µg/mL
[9]
  MBC: 8 µg/mL (≈ 22.8 µM)
[10]
  MIC: 4 µg/mL (≈ 11.4 µM)
[11]
  MBC: 4 µg/mL (≈ 11.4 µM)
  MIC: 2 µg/mL (≈ 5.71 µM)
